Measurements collected from several papers.
Compare with care: the assays were run in different laboratories.
Target: Serine/threonine-protein kinase MARK2 (MARK2, Homo sapiens, UniProt Q7KZI7)

| Structure (SMILES) | effect on | technique | concentration | remaining binding [%] |
| --- | --- | --- | --- | --- |
| O=S(=O)(NC1CCC(c2cc(F)ccc2F)(S(=O)(=O)c2ccc(Cl)cc2)CC1)C(F)(F)F (stereo not shown) | cell-free assay | competition with immobilised ligand | 1 µM | 100 |
| C[C@@H](c1ccc(-n2cnc3c(N)ncnc32)cc1)N1CCc2nn(C)c(Cc3ccccc3)c2C1=O | binding | competition with immobilised ligand | 0.1 µM | 91 |
| C[C@@]1(Cc2ccc(C#N)cc2)C(=O)N(c2cc(Cl)cc(Cl)c2)c2ncc(C(=O)NC3(c4nc(C5CCC5)no4)CC3)n21 | cell-free assay | competition with immobilised ligand | 1 µM | 85 |
| c1cnn2ncc(-c3ccnc(N4CCC45COC5)n3)c2c1 | binding | – | 1 µM | 63 |
| COc1cnc(Nc2cccc(S(N)(=O)=O)c2)nc1N1CCN(c2ccccc2)C(=O)C1 | binding | competition with immobilised ligand | 1 µM | 100 |
| CO[C@@H](C)c1c(Nc2ccc([C@@H](N(C)C(=O)C3CCS(=O)(=O)CC3)C(F)(F)F)cc2)cnc2cc(Cl)nn12 | cell-free assay | competition with immobilised ligand | 1 µM | 100 |
| FC(F)(F)Oc1cccc(-c2cnc3ccc(-c4ccncc4)nn23)c1 | cell-free assay | competition with immobilised ligand | 5 µM | 64 |
| CN(c1nccc(-c2cnn3ncccc23)n1)C1CC1 | binding | – | 1 µM | 100 |
| CCc1ccccc1C(=O)Nc1n[nH]c2c(C)c(F)c(C3C(C#N)=C(C)N(C)C(C)=C3C#N)cc12 | cell-free assay | competition with immobilised ligand | 1 µM | 40 |
| Cc1cnc(Nc2ccc(C(=O)N3CCC(N4CCCC4)CC3)cc2)nc1-c1cc2ccccc2s1 | binding | competition with immobilised ligand | 1 µM | 68 |
| CN(C)c1nccc(-c2cnc3ncccn23)n1 | binding | – | 1 µM | 100 |
| Nc1ncc2c(n1)-c1c([nH]c3ccc(C#CC4CC4)cc13)CCCC2 | binding | competition with immobilised ligand | 1 µM | 94 |
| CN(C)c1nccc(-c2cnn3ncccc23)n1 | binding | – | 1 µM | 96 |
| c1cncc(-c2cccc(Nc3nccc(NC4CCCCC4)n3)c2)c1 | binding | competition with immobilised ligand | 10 µM | 81 |
| CC1CCCN1c1nccc(-c2cnn3ncccc23)n1 (stereo not shown) | binding | – | 1 µM | 70 |
| O=C(c1ccc(Nc2ncc(Cl)c(-c3cc4ccccc4s3)n2)cc1)N1CCC(N2CCCC2)CC1 | binding | competition with immobilised ligand | 1 µM | 80 |
| CN(C)c1ncc(F)c(-c2cnn3ncccc23)n1 | binding | – | 1 µM | 72 |
| C[C@H](c1ccnc(Nc2nc3ccc(-c4cc(N(C)C)ncn4)cc3[nH]2)c1)N1CCN(C(=O)CC(F)(F)F)CC1 | cell-free assay | competition with immobilised ligand | 0.1 µM | 100 |
| O=C(c1ccc(Nc2nccc(-c3cc4ccccc4s3)n2)cc1)N1CCC(N2CCCC2)CC1 | binding | competition with immobilised ligand | 1 µM | 91 |
| N[C@H]1CCN(c2nccc(-c3cnn4ncccc34)n2)C1 | binding | – | 1 µM | 100 |
| CS(=O)(=O)NCC[C@H](NC(=O)c1cncc2c1cnn2-c1ccc(F)cc1)c1ccnc(S(C)(=O)=O)c1 | cell-free assay | competition with immobilised ligand | 1 µM | 75 |
| O=C(Nc1c[nH]nc1C(=O)NC1CCNCC1)c1cc(F)cc(F)c1 | binding | competition with immobilised ligand | 1 µM | 100 |
